Measured values reported in ChEMBL document CHEMBL2424551, “Synthesis, in vitro evaluation and molecular modelling of naphthalimide analogue as anticancer agents” (2013).

What was measured:
Format in all cases: functional
[1] = Cytotoxicity against human colon cancer cells after 48 hrs by SRB assay; settings: Cancer cell lines
How it was run: (§1)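 Five-concentration screen (10-fold or ½-log serial dilutions) on the 60-line panel. Cells grown in RPMI 1640 with 5% FBS and 2 mM L-glutamine, plated at 5000–40,000/well by doubling time, preincubated 24 h at 37 °C, 5% CO2, then exposed 48 h. Time-zero plates TCA-fixed. SRB stain, Tris-solubilized, A515. GI50, TGI and LC50 derived from Tz, C and Ti.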

[2] = Cytotoxicity against human renal cancer cells after 48 hrs by SRB assay; settings: Cancer cell lines; how it was run: as §1
MOLT-4 = experiment: Growth inhibition of human MOLT4 cells at 10 uM after 48 hrs by SRB assay; settings: MOLT-4, 48 h, read-out: GI
How it was run: (§2)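 Cells grown in RPMI 1640 with 5% FBS and 2 mM L-glutamine, plated at 5000–40,000 cells/well by doubling time and preincubated 24 h (37 °C, 5% CO2); a time-zero plate is TCA-fixed. Single dose added, then 48 h incubation. Fixed with cold TCA, stained with 0.4% SRB, dye solubilized in 10 mM Tris base, absorbance at 515 nm; percent growth vs time-zero and untreated control.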

[3] = Cytotoxicity against human prostate cancer cells after 48 hrs by SRB assay; settings: Cancer cell lines; how it was run: as §1
OVCAR-5 = experiment: Growth inhibition of human OVCAR5 cells at 10 uM after 48 hrs by SRB assay; settings: OVCAR-5, 48 h, read-out: GI; how it was run: as §2
[4] = Cytotoxicity against human CNS cancer cells after 48 hrs by SRB assay; settings: Cancer cell lines; how it was run: as §1
OVCAR-3 = experiment: Growth inhibition of human OVCAR3 cells at 10 uM after 48 hrs by SRB assay; settings: OVCAR-3, 48 h, read-out: GI; how it was run: as §2
NCI-H226 = experiment: Growth inhibition of human NCI-H226 cells at 10 uM after 48 hrs by SRB assay; settings: NCI-H226, 48 h, read-out: GI; how it was run: as §2
HOP-62 = experiment: Growth inhibition of human HOP62 cells at 10 uM after 48 hrs by SRB assay; settings: HOP-62, 48 h, read-out: GI; how it was run: as §2
KM12 = experiment: Growth inhibition of human KM12 cells at 10 uM after 48 hrs by SRB assay; settings: KM12, 48 h, read-out: GI; how it was run: as §2
786-0 = experiment: Growth inhibition of human 786-0 cells at 10 uM after 48 hrs by SRB assay; settings: 786-0, 48 h, read-out: GI; how it was run: as §2
Malme-3M = experiment: Growth inhibition of human MALME-3M cells at 10 uM after 48 hrs by SRB assay; settings: read-out: GI; how it was run: as §2
[5] = Cytotoxicity against human leukemia cells after 48 hrs by SRB assay; settings: Leukemia cell; how it was run: as §1
[6] = Cytotoxicity against human non-small cell lung cancer cells after 48 hrs by SRB assay; settings: Cancer cell lines; how it was run: as §1
DU-145 = experiment: Growth inhibition of human DU145 cells at 10 uM after 48 hrs by SRB assay; settings: DU-145, 48 h, read-out: GI; how it was run: as §2
[7] = Growth inhibition of human EKVX cells at 10 uM after 48 hrs by SRB assay; settings: read-out: GI; how it was run: as §2
UO-31 = experiment: Growth inhibition of human UO31 cells at 10 uM after 48 hrs by SRB assay; settings: UO-31, 48 h, read-out: GI
How it was run: (§3)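 NCI 60-cell-line screen with a single 10 µM dose. Cells are grown in RPMI 1640 with 5% FBS and 2 mM L-glutamine, plated at 5000–40,000 cells/well according to doubling time, and preincubated 24 h at 37 °C, 5% CO2; time-zero plates are TCA-fixed at that point. Drug exposure is 48 h. Adherent cells are fixed with cold TCA, stained with 0.4% SRB in 1% acetic acid and read at 515 nm. Percent growth is calculated relative to time-zero and untreated controls and reported as GI%.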

SK-MEL-5 = experiment: Growth inhibition of human SK-MEL-5 cells at 10 uM after 48 hrs by SRB assay; settings: SK-MEL-5, 48 h, read-out: GI; how it was run: as §2
PC-3 = experiment: Growth inhibition of human PC3 cells at 10 uM after 48 hrs by SRB assay; settings: PC-3, 48 h, read-out: GI; how it was run: as §2
T47D = experiment: Growth inhibition of human T47D cells at 10 uM after 48 hrs by SRB assay; settings: read-out: GI; how it was run: as §3
[8] = Cytotoxicity against human breast cancer cells after 48 hrs by SRB assay; settings: Cancer cell lines; how it was run: as §1
[9] = Cytotoxicity against human ovarian cancer cells after 48 hrs by SRB assay; settings: Cancer cell lines; how it was run: as §1
TK-10 = experiment: Growth inhibition of human TK10 cells at 10 uM after 48 hrs by SRB assay; settings: TK-10, 48 h, read-out: GI; how it was run: as §3
SNB-19 = experiment: Growth inhibition of human SNB19 cells at 10 uM after 48 hrs by SRB assay; settings: SNB-19, 48 h, read-out: GI; how it was run: as §3
[10] = Growth inhibition of human NCI-ADR-RES cells at 10 uM after 48 hrs by SRB assay; settings: read-out: GI; how it was run: as §2
NCI-H522 = experiment: Growth inhibition of human NCI-H522 cells at 10 uM after 48 hrs by SRB assay; settings: NCI-H522, 48 h, read-out: GI; how it was run: as §2
A549 = experiment: Growth inhibition of human A549 cells at 10 uM after 48 hrs by SRB assay; settings: A549, 48 h, read-out: GI; how it was run: as §2
HCT-15 = experiment: Growth inhibition of human HCT15 cells at 10 uM after 48 hrs by SRB assay; settings: HCT-15, 48 h, read-out: GI; how it was run: as §2
SF-268 = experiment: Growth inhibition of human SF268 cells at 10 uM after 48 hrs by SRB assay; settings: SF-268, 48 h, read-out: GI; how it was run: as §2
SK-MEL-2 = experiment: Growth inhibition of human SK-MEL-2 cells at 10 uM after 48 hrs by SRB assay; settings: SK-MEL-2, 48 h, read-out: GI; how it was run: as §2
RPMI-8226 = experiment: Growth inhibition of human RPMI8226 cells at 10 uM after 48 hrs by SRB assay; settings: RPMI-8226, 48 h, read-out: GI; how it was run: as §2
SW-620 = experiment: Growth inhibition of human SW620 cells at 10 uM after 48 hrs by SRB assay; settings: SW-620, 48 h, read-out: GI; how it was run: as §3
[11] = read-out: LC50 (the source's name)

For `O=c1[nH]cc(F)c(=O)[nH]1` [FLUOROURACIL], the GI50 [1] was 8.4 µM, the TGI [1] was > 100 µM and the CC50 [1, 11] was > 100 µM. For the same compound, the GI50 [2] was 45.6 µM, the TGI [2] was > 100 µM and the CC50 [2, 11] was > 100 µM. The inhibition of growth at 10 µM (MOLT-4) was 43.1%, the GI50 [3] was 22.7 µM and the TGI [3] was > 100 µM. The inhibition of growth at 10 µM (OVCAR-5) was 44.3%, the GI50 [4] was 72.1 µM and the TGI [4] was > 100 µM. For the same compound, the CC50 [4, 11] was > 100 µM, the inhibition of growth at 10 µM (OVCAR-3) was 47.4% and the inhibition of growth at 10 µM (NCI-H226) was 69.5%. The inhibition of growth at 10 µM (HOP-62) was 47.8%, the inhibition of growth at 10 µM (KM12) was 40.7% and the inhibition of growth at 10 µM (786-0) was 48.7%. The inhibition of growth at 10 µM (Malme-3M) was 58.2%, the GI50 [5] was 1.51 µM and the TGI [5] was > 100 µM. The GI50 [6] was > 100 µM, the TGI [6] was > 100 µM and the inhibition of growth at 10 µM (DU-145) was 35.5%. It also gave an inhibition of growth at 10 µM [7] of 58.4%, an inhibition of growth at 10 µM (UO-31) of 41.3% and an inhibition of growth at 10 µM (SK-MEL-5) of 33.7%. For the same compound, the inhibition of growth at 10 µM (PC-3) was 58.2%, the inhibition of growth at 10 µM (T47D) was 56.7% and the GI50 [8] was 76.4 µM. For the same compound, the TGI [8] was > 100 µM, the GI50 [9] was 61.4 µM and the TGI [9] was > 100 µM. For the same compound, the CC50 [9, 11] was > 100 µM, the inhibition of growth at 10 µM (TK-10) was 66.9% and the inhibition of growth at 10 µM (SNB-19) was 65.9%. For the same compound, the inhibition of growth at 10 µM [10] was 47.6%, the inhibition of growth at 10 µM (NCI-H522) was 58% and the inhibition of growth at 10 µM (A549) was 34.2%. It also gave an inhibition of growth at 10 µM (HCT-15) of 26.5%, an inhibition of growth at 10 µM (SF-268) of 59% and an inhibition of growth at 10 µM (SK-MEL-2) of 95.5%. The inhibition of growth at 10 µM (RPMI-8226) was 41.4% and the inhibition of growth at 10 µM (SW-620) was 50.1%.
